Data set [1] can be described thus: Lipophilicity, log D of the compound at pH 6.4. In kind it is physicochemical. As to conditions: buffer.
Data set [2] has as its target Beta-2 adrenergic receptor (Homo sapiens, UniProt P07550). Description: Agonist activity at human beta2 receptor expressed in CHO cells assessed as cAMP accumulation. In kind it is functional, cell-based.
The species named for data set [3] is Cavia porcellus. As to the kind of experiment: Bronchodilatory activity against electrically-stimulated contraction in guinea pig trachea assessed as onset time for bronchorelaxation activity. It counts as functional. A digest of the protocol:
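Isolated guinea pig trachea strips were superfused and contracted electrically. Agonist was perfused until maximal relaxation was reached. Onset was taken as the time for an EC50 concentration to reach 50% of maximal relaxant effect. Minimum n = 2.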

The target in data set [4] is Beta-3 adrenergic receptor (Homo sapiens, UniProt P13945). As to the kind of experiment: Agonist activity at human beta3 receptor expressed in CHO cells assessed as cAMP accumulation. In kind it is functional, cell-based.
Chain of Beta-3 adrenergic receptor (P13945 whole entry): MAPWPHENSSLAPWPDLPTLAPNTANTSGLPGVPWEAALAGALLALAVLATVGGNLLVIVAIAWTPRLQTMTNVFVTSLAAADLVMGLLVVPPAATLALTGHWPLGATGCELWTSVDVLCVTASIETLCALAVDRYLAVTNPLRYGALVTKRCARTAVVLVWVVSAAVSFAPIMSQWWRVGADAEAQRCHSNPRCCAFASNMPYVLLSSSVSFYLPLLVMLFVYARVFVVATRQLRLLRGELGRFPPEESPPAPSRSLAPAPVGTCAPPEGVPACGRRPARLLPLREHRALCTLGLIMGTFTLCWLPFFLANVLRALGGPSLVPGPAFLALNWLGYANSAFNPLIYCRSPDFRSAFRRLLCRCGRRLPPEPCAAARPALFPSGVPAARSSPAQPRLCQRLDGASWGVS
Data set [5] concerns the target Beta-1 adrenergic receptor (Homo sapiens, UniProt P08588). Description: Agonist activity at human beta1 receptor expressed in CHO cells assessed as cAMP accumulation. It counts as functional, cell-based.
In data set [6] the target is Beta-2 adrenergic receptor (Cavia porcellus, UniProt Q8K4Z4). Description: Agonist activity at beta2 adrenergic receptor in guinea pig tracheal strip assessed as inhibition of electrically-induced bronchocontractile response. It counts as functional, tissue-based, Trachea.
Chain of Beta-2 adrenergic receptor (Cavia porcellus, UniProt Q8K4Z4) (Q8K4Z4 whole entry): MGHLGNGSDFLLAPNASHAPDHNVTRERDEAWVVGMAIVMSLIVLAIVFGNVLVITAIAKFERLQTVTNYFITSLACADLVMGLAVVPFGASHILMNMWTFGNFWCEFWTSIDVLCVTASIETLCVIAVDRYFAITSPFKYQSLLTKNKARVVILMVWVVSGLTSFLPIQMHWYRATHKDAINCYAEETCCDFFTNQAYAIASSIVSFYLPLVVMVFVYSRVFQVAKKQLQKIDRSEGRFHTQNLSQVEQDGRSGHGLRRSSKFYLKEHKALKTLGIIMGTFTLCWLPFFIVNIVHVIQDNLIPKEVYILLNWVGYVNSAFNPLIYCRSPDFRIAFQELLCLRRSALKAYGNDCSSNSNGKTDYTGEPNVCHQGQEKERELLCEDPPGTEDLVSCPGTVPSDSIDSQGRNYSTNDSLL
In a further data set the test system is Liver microsomes. Description: Metabolic stability in human liver microsomes assessed as compound turn over ratio relative to verapamil. It counts as ADME, Microsome.
A short description of data set [7]: Half life in Han Wistar rat at 0.25 mg/kg, iv. It counts as ADME, organism-based. More on the design: dose 0.25 mg/kg, route intravenous. The conditions noted are these: in vivo. A digest of the protocol: (§1)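 Pharmacokinetics were run in male Han Wistar rat and Beagle dog, dosed intravenously and orally. Plasma clearance, steady-state volume of distribution, half-life and oral bioavailability were derived from the plasma profiles. Rat plasma samples were deconjugated before analysis.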

For a further data set, the system named is Canis familiaris. Description: Liver blood flow in Beagle dog at 0.05 mg/kg, iv. As to conditions: in vivo.
Data set [8] in a line: AUC in Han Wistar rat at 2 mg/kg, po. More on the design: dose 2 mg/kg, route oral. In kind it is ADME, organism-based. As to conditions: plasma. The essentials:
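Oral absorption in rat was measured as AUC using a deconjugated HPV model.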

Data set [9] in a line: Oral bioavailability in Beagle dog at 0.25 mg/kg. The conditions noted are these: in vivo.
For another data set, the system named is Rattus norvegicus. As to the kind of experiment: Liver blood flow in Han Wistar rat at 0.25 mg/kg, iv. It counts as ADME, organism-based. On the set-up: dose 0.25 mg/kg, route intravenous. The conditions noted are these: in vivo.
The test system of data set [10] is Cavia porcellus. As to the kind of experiment: Bronchodilatory activity against histamine-induced bronchospasm in guinea pig assessed as time taken for 50% recovery of bronchospasm at 10 times EC90 administered via nebulizer. It counts as functional. The essentials:
(§2)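 In vivo guinea pig model with histamine-induced bronchospasm, measured in a plethysmograph chamber. Compound was given as a nebulised solution in dimethyl acetamide-saline vehicle. Potency is expressed as the EC90 nebuliser concentration.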

Data set [11] relates to Cavia porcellus. As to the kind of experiment: Bronchodilatory activity against histamine-induced bronchospasm in guinea pig assessed as time taken for 50% recovery of bronchospasm at EC90 administered via nebulizer. In kind it is functional. A digest of the protocol: as §2
A short description of data set [12]: Volume of distribution at steady state in Han Wistar rat at 0.25 mg/kg, iv. It counts as ADME, organism-based. On the set-up: dose 0.25 mg/kg, route intravenous. The conditions noted are these: in vivo, read-out: Vdss. The essentials: as §1
The species named for data set [13] is Cavia porcellus. As to the kind of experiment: Bronchodilatory activity against histamine-induced bronchospasm in the guinea pig. It counts as functional. A digest of the protocol: as §2
Data set [14] is described as follows: Oral bioavailability in Han Wistar rat at 2 mg/kg. It counts as ADME, organism-based. The conditions noted are these: in vivo. A digest of the protocol:
as §1

A short description of data set [15]: Plasma clearance in Beagle dog at 0.05 mg/kg, iv.
Data set [16] in a line: Volume of distribution at steady state in Beagle dog at 0.05 mg/kg, iv. The conditions noted are these: in vivo, read-out: Vdss.
A short description of data set [17]: Plasma clearance in Han Wistar rat at 0.25 mg/kg, iv. In kind it is ADME, organism-based. On the set-up: dose 0.25 mg/kg, route intravenous. The essentials: as §1
Data set [18] can be described thus: Half life in Beagle dog at 0.05 mg/kg, iv. As to conditions: in vivo.
Data set [19] in a line: Oral bioavailability in dog. It counts as ADME, organism-based, Canis lupus familiaris. As to conditions: in vivo. The essentials:
as §1

The structures appear in SMILES notation.

Chain of Beta-2 adrenergic receptor (Homo sapiens, UniProt P07550) (P07550 whole entry): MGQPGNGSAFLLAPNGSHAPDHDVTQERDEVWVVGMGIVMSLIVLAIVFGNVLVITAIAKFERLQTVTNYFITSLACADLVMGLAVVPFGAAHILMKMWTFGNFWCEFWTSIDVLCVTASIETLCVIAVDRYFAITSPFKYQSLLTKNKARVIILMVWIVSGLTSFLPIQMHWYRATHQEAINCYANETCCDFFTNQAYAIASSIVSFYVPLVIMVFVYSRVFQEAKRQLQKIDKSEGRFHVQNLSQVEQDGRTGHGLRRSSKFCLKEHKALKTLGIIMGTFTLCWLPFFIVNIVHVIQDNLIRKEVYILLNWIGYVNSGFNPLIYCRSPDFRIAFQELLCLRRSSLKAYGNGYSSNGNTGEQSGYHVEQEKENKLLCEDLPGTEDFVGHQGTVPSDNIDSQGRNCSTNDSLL
Chain of Beta-1 adrenergic receptor (P08588 whole entry): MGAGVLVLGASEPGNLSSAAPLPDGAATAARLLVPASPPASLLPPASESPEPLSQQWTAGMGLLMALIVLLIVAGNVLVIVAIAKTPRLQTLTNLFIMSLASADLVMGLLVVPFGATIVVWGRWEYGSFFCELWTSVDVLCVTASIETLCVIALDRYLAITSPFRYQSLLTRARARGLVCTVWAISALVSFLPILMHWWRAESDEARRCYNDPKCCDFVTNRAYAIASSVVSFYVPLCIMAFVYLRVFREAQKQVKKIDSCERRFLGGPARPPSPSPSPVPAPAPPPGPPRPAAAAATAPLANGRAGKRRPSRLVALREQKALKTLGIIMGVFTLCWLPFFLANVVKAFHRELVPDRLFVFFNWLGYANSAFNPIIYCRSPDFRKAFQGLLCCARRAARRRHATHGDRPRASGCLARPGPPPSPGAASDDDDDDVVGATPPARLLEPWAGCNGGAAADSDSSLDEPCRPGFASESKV

Regarding `CC(=O)O.NC(=O)Nc1cccc(CCCCOCCCCCCNC[C@H](O)c2ccc(O)c(CO)c2)c1`, the logD in data set [1] is -0.28. The EC50 was 0.794 nM in [2], 7.94 nM in data set [4], 63.1 nM in [5] and 2.51 nM in data set [6]. Moreover, in the data set listed under Cavia porcellus [3], the Time is 13.5 min. Moreover, the “fold change (FC)” value in the data set with Liver microsomes was 0.97.
Turning to `CC(=O)O.CCNC(=O)Nc1cccc(CCCCOCCCCCCNC[C@H](O)c2ccc(O)c(CO)c2)c1`, in data set [1], the logD turned out to be 0.5. For the same molecule, the EC50 in data set [2] is 1 nM; in data set [4] it was 158 nM; in [5], 31.6 nM; in data set [6], 1.26 nM. The Time in the data set filed under Cavia porcellus [3] came to 15 min. Moreover, the “fold change (FC)” value in the data set on Liver microsomes is reported as 0.81.
As to `CC(=O)O.O=C(Nc1cccc(CCCCOCCCCCCNC[C@H](O)c2ccc(O)c(CO)c2)c1)NC1CCCCC1`, the EC50 in [2] is 1 nM; in data set [4], 2.51 nM; in [5], 7.94 nM. The “fold change (FC)” value with Liver microsomes was 2.18.
With `CC(=O)O.CCNC(=O)Nc1ccc(CCCCOCCCCCCNC[C@H](O)c2ccc(O)c(CO)c2)cc1`, the values for the EC50 in [2], in data set [4] and in data set [5] were 0.501 nM, 12.6 nM and 31.6 nM, respectively. Also, the “fold change (FC)” value in the data set with Liver microsomes is given as 1.37.
Take `CC(=O)O.NC(=O)NCc1cccc(CCCCOCCCCCCNC[C@H](O)c2ccc(O)c(CO)c2)c1`: the results for the EC50 in [2], in data set [4] and in data set [5] were 0.501 nM, 15.8 nM and 7.94 nM, respectively. In the data set on Liver microsomes, the “fold change (FC)” value was 1.64.
For `CC(=O)O.CCNC(=O)NCc1cccc(CCCCOCCCCCCNC[C@H](O)c2ccc(O)c(CO)c2)c1`, in that order: 0.631 nM, 31.6 nM, 31.6 nM and 0.72.
`NC(=O)CNC(=O)Nc1cccc(CCCCOCCCCCCNC[C@H](O)c2ccc(O)c(CO)c2)c1.O=CO` yielded a logD in [1] of -0.78. Moreover, the EC50 in data set [2] is 0.251 nM; in [4], 100 nM; in data set [5] it was 31.6 nM; in data set [6], 0.251 nM. Further, the Time in the data set listed under Cavia porcellus [3] came to 9 min.
For the molecule `O=C(CNC(=O)Nc1cccc(CCCCOCCCCCCNC[C@H](O)c2ccc(O)c(CO)c2)c1)NC1CCCC1`, the EC50 is 0.316 nM in data set [2], 12.6 nM in data set [4] and 10 nM in data set [5].
Consider `CC(=O)O.NC(=O)Nc1cc(CCCCOCCCCCCNC[C@H](O)c2ccc(O)c(CO)c2)cc(C(F)(F)F)c1`, for which the 50% effective concentration (EC50) in [2] is 1 nM; in data set [4] it was 25.1 nM; in data set [5] it was 50.1 nM. Moreover, the “fold change (FC)” value with Liver microsomes came to 1.34.
In data set [1], `CC(=O)O.Cc1cc(CCCCOCCCCCCNC[C@H](O)c2ccc(O)c(CO)c2)cc(NC(N)=O)c1` returned a logD of 0.2. The concentration giving a half-maximal response (EC50) is 0.158 nM in data set [2], 39.8 nM in [4], 39.8 nM in data set [5] and 1.58 nM in data set [6]. Further, the half-life was 54 min in data set [7] and 60 min in data set [18]. The Time in the data set filed under Cavia porcellus [3] stood at 10 min; with Cavia porcellus [10], 18 h; with Cavia porcellus [11], 7 h. Also, the QH with Canis familiaris was under 67%; in the data set on Rattus norvegicus, 100%. The same molecule had an AUC in [8] of 80.2 ng·h/mL. Besides, the bioavailability in data set [9] was 6%; in data set [14], under 5%. The results for the Vd in data set [12] and in data set [16] were 2 L/kg and 0.55 L/kg, respectively. The EC90 in the data set listed under Cavia porcellus [13] came out at 10000 nM. Further, the clearance in [15] was found to be 6 mL/min/kg; in data set [17] it was 83 mL/min/kg. Further, in the data set on Liver microsomes, the “fold change (FC)” value is on record as 1.17.
On to `OCc1cc(C(O)CNCCCCCCOCCCCc2ccccc2)ccc1O` (configuration not stated) [SALMETEROL], for which the logD in [1] was found to be 1.06. Also, the bioavailability in data set [19] was determined as 66%. Also, in the data set on Cavia porcellus [11], the Time is 8 h.

Values taken from ChEMBL document CHEMBL1833832, “The discovery of long-acting saligenin β₂ adrenergic receptor agonists incorporating a urea group” (Bioorg Med Chem, 2011).
